Measurements taken from ChEMBL document CHEMBL3808291, “Bifunctional Peptide-Based Opioid Agonist-Nociceptin Antagonist Ligands for Dual Treatment of Acute and Neuropathic Pain” (J Med Chem, 2016).
Calls of active or inactive are those of the source. Numbered stars: 1 amine (or outer) side, 2 acyl side, 3 side chain; on linkers, the order of the positions; unused ones are H or OH. Square brackets hold non-standard residues; d marks the D form. Peptide text beside a SMILES is read from it. X1 = O=C1[C@@H](N[*:1])Cc2ccccc2CN1CCC(=O)[*:2]; Phe(4-F) = N[C@@H](Cc1ccc(F)cc1)C(=O)O; Dmt = Cc1cc(O)cc(C)c1C[C@H](N)C(=O)O

Tests used:
[1] = tested on: Mus musculus; assay: Neurotoxicity in intrathecally dosed albino Swiss CD1 IGS mouse assessed as motor impairment measured after 15 to 120 mins post dose by rotarod test; format: toxicity, organism-based; details: in vivo, icv_or_intrathecal
In short: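 Intrathecal dosing (water for injection, 5 µL) to male CD-1 mice. After three training sessions, mice placed on accelerating rod (2 to 40 rpm over 300 s cutoff); tested 15 and 120 min after injection.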

[2] = tested on: Mus musculus; assay: Antihyperalgesic activity in albino Swiss CD1 IGS mouse model of streptozocin-induced type1 diabetic neuropathic pain assessed as increase in paw withdrawal latency at 0.007 nmol, it administered on day 10 after STZ injection measured at 180 mins post dose by […]; format: functional, organism-based
In short: (§1)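 Male Albino Swiss CD-1 mice made diabetic by single ip streptozocin 200 mg/kg; glucose >300 mg/dL required; tested day 10. Compound in water for injection, 5 µL intrathecal at L5–L6; von Frey or cold plate (2 °C, 30 s cutoff) at 30, 90, 180 min; 6–8 mice per group.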

[3] = biological target: T1, Nociceptin receptor (Homo sapiens, UniProt P41146); assay: Antagonist activity at human nociceptin receptor expressed in HEK293 cells assessed as inhibition of OFQ/nociceptin-induced suppression of cAMP accumulation up to 20 uM preincubated for 15 mins followed by OFQ/nociceptin addition by luciferase reporter gene assay; format: functional, cell-based
[4] = tested on: Mus musculus; assay: Antiallodynic activity in albino Swiss CD1 IGS mouse model of streptozocin-induced type1 diabetic neuropathic pain assessed as increase in mechanical threshold for paw withdrawal at 0.007 nmol, it administered on day 10 after STZ injection measured at 180 mins post dose by Von Frey test; format: functional, organism-based; in short: as §1
[5] = tested on: Mus musculus; assay: Antiallodynic activity in albino Swiss CD1 IGS mouse model of streptozocin-induced type1 diabetic neuropathic pain assessed as increase in mechanical threshold for paw withdrawal at 0.007 nmol, it administered on day 10 after STZ injection measured at 30 mins post dose by Von Frey test; format: functional, organism-based; in short: as §1
[6] = biological target: T1, Nociceptin receptor; assay: Agonist activity at human nociceptin receptor expressed in HEK293 cells assessed as inhibition of forskolin-stimulated cAMP production up to 10 uM preincubated for 15 mins followed by forskolin addition measured for 90 mins by luciferase reporter gene assay; format: functional, cell-based
In short: (§2)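 HEK293 cells stably expressing human NOP and GloSensor, in Hepes buffer pH 7.4 with 1 mM d-luciferin, pre-equilibrated 2 h at 25 °C. Compound at various concentrations added 15 min before forskolin (0.5 µM final); luminescence read kinetically for 90 min at 25 °C with 0.5 mM IBMX. At least two experiments in duplicate.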

[7] = tested on: Mus musculus; assay: Antiallodynic activity in albino Swiss CD1 IGS mouse model of streptozocin-induced type1 diabetic neuropathic pain assessed as increase in mechanical threshold for paw withdrawal at 0.008 nmol, it administered on day 10 after STZ injection measured at 30 mins post dose by Von Frey test; format: functional, organism-based; in short: as §1
[8] = tested on: Mus musculus; assay: Antihyperalgesic activity in albino Swiss CD1 IGS mouse model of streptozocin-induced type1 diabetic neuropathic pain assessed as increase in paw withdrawal latency at 0.008 nmol, it administered on day 10 after STZ injection measured at 180 mins post dose by […]; format: functional, organism-based; in short: as §1
[9] = tested on: Mus musculus; assay: Antiallodynic activity in albino Swiss CD1 IGS mouse model of streptozocin-induced type1 diabetic neuropathic pain assessed as increase in mechanical threshold for paw withdrawal at 0.008 nmol, it administered on day 10 after STZ injection measured at 180 mins post dose by Von Frey test; format: functional, organism-based; in short: as §1
[10] = biological target: T1, Nociceptin receptor; assay: Partial agonist activity at human nociceptin receptor expressed in HEK293 cells assessed as inhibition of forskolin-stimulated cAMP production preincubated for 15 mins followed by forskolin addition measured for 90 mins by luciferase reporter gene assay relative to nociceptin; format: functional, cell-based; in short: as §2
[11] = biological target: T1, Nociceptin receptor; assay: Agonist activity at human nociceptin receptor expressed in CHO cell membrane incubated for 60 mins by [35S]GTPgammaS binding assay relative to control; format: functional, cell membranes
[12] = tested on: Mus musculus; assay: Antiallodynic activity in albino Swiss CD1 IGS mouse model of streptozocin-induced type1 diabetic neuropathic pain assessed as increase in mechanical threshold for paw withdrawal at 0.005 nmol, it administered on day 10 after STZ injection measured at 30 mins post dose by Von Frey test; format: functional, organism-based
In short: (§3)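 Male CD-1 mice (30–35 g). CCI: sciatic constriction injury, tested on days 7–16 after surgery. STZ diabetes: single ip streptozocin 200 mg/kg; mice with glucose >300 mg/dL included, tested on day 10. Drug in water for injection, given it (5 µL, L5–L6 lumbar puncture) to conscious mice. von Frey (cutoff 6 g) or cold plate (2 °C, 30 s cutoff, paw lift) at 30, 90, 180 min; 6–8 mice/group.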

[13] = tested on: Mus musculus; assay: Antihyperalgesic activity in intrathecally dosed albino Swiss CD1 IGS mouse model of chronic constriction injury-induced neuropathic pain assessed as increase in paw withdrawal latency administered on day 7 to 16 after CCI surgery measured 30 mins post dose by cold plate test; format: functional
In short: (§4)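 Male Albino Swiss CD-1 mice (30–35 g), sciatic chronic constriction injury under chloral hydrate; tested days 7–16 post-surgery. Compound in water for injection, 5 µL intrathecal by lumbar puncture L5–L6 in awake mice.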

[14] = tested on: Mus musculus; assay: Antihyperalgesic activity in albino Swiss CD1 IGS mouse model of streptozocin-induced type1 diabetic neuropathic pain assessed as increase in paw withdrawal latency at 0.005 nmol, it administered on day 10 after STZ injection measured at 180 mins post dose by […]; format: functional, organism-based; in short: as §3
[15] = biological target: T1, Nociceptin receptor; assay: Displacement of [3H]OFQ/nociceptin from human nociceptin receptor expressed in HEK293 cell membrane incubated for 1 hr by TopCount scintillation counting method; format: cell membranes
[16] = tested on: Mus musculus; assay: Antiallodynic activity in albino Swiss CD1 IGS mouse model of streptozocin-induced type1 diabetic neuropathic pain assessed as increase in mechanical threshold for paw withdrawal at 0.005 nmol, it administered on day 10 after STZ injection measured at 180 mins post dose by Von Frey test; format: functional, organism-based; in short: as §3
[17] = tested on: Mus musculus; assay: (§5) Antiallodynic activity in intrathecally dosed albino Swiss CD1 IGS mouse model of chronic constriction injury-induced neuropathic pain assessed as increase in mechanical threshold for paw withdrawal administered on day 7 to 16 after CCI surgery measured 30 mins post dose by Von Frey test; format: functional; in short: as §4
[18] = species on record: Mus musculus; assay: Neurotoxicity in albino Swiss CD1 IGS mouse assessed as motor impairment at 0.5 nmol, it measured after 15 to 120 mins post dose by rotarod test; format: toxicity, organism-based; details: in vivo, icv_or_intrathecal
In short: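 CD-1 mice given intrathecal compound (5 µL, L5–L6), tested at 15 and 120 min on accelerating rotarod, 2 to 40 rpm over 300 s cutoff, after three training sessions.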

[19] = tested on: Mus musculus; assay: as §5, with “in” for “in intrathecally dosed”, “withdrawal at 10 ug, it” for “withdrawal”, “test relative to control” for “test”; format: functional
[20] = tested on: Mus musculus; assay: Antihyperalgesic activity in albino Swiss CD1 IGS mouse model of chronic constriction injury-induced neuropathic pain assessed as increase in paw withdrawal latency at >10 ug, it administered on day 7 to 16 after CCI surgery measured 30 mins post dose by cold plate test relative to control; format: functional
[21] = tested on: Mus musculus; assay: Antinociceptive activity in C57BL6 mouse model of acute pain assessed as increase in withdrawal latency from radiant heat source at 390 nmol/kg, iv measured after 60 mins by tail flick assay; format: functional, organism-based
In short: (§6)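 Male C57BL6 mice (20–25 g); compound or saline given iv into tail vein (po also tested). Radiant heat on ventral tail, latency to withdrawal/shaking recorded at baseline and 5, 15, 30, 60, 120 min (later points also reported); normalized as %MPE; 8–10 mice per group.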

[22] = tested on: Mus musculus; assay: Antinociceptive activity in C57BL6 mouse model of acute pain assessed as increase in withdrawal latency from radiant heat source at 390 nmol/kg, iv measured after 15 to 30 mins by tail flick assay; format: functional, organism-based; in short: as §6
[23] = tested on: Mus musculus; assay: as §5, with “in” for “in intrathecally dosed”, “withdrawal at >10 ug, it” for “withdrawal”, “test relative to control” for “test”; format: functional
[24] = tested on: Mus musculus; assay: Antihyperalgesic activity in albino Swiss CD1 IGS mouse model of chronic constriction injury-induced neuropathic pain assessed as increase in paw withdrawal latency at 10 ug, it administered on day 7 to 16 after CCI surgery measured 30 mins post dose by cold plate test relative to control; format: functional
[25] = tested on: Mus musculus; assay: Antinociceptive activity in iv dosed C57BL6 mouse model of acute pain assessed as increase in withdrawal latency from radiant heat source measured after 5 to 120 mins by tail flick assay; format: functional, organism-based
In short: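 Male C57BL6 mice (20–25 g), restrained; compound or saline control injected intravenously into tail vein. Radiant heat light beam applied to ventral tail; latency to withdrawal or tail shake recorded at baseline and 5, 15, 30, 60, 120 min post-injection. Latencies normalized as %MPE (mean ± SEM); groups of 8–10 mice.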

[26] = tested on: Mus musculus; assay: Antinociceptive activity in C57BL6 mouse model of acute pain assessed as increase in withdrawal latency from radiant heat source at 10 ug, iv measured after 5 to 120 mins by tail flick assay relative to control; format: functional
[27] = tested on: Mus musculus; assay: Antinociceptive activity in C57BL6 mouse model of acute pain assessed as increase in withdrawal latency from radiant heat source at >10 ug, iv measured after 5 to 120 mins by tail flick assay relative to control; format: functional

T1 sequence (P41146 whole entry): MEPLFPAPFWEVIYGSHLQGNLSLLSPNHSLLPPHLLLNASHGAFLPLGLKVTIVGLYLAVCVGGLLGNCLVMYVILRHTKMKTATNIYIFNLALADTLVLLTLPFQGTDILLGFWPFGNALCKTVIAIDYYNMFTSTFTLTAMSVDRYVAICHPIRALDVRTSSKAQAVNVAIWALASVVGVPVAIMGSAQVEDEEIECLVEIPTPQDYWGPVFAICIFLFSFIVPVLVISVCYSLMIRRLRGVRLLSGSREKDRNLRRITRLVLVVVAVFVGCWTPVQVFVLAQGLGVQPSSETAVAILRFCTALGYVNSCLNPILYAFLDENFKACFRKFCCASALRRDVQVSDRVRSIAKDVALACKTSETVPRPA

`CC[C@H](C)[C@H](NC(=O)[C@H](CCCNC(=N)N)NC(=O)[C@H](Cc1ccc(O)cc1)NC(=O)[C@H](Cc1ccc(O)cc1)NC(=O)[C@@H](N)CCCNC(=N)N)C(=O)N[C@@H](CCCCN)C(N)=O` was tested, and the Activity [1] was “Non-toxic”, the Activity [2] was “inactive” and the inhibition [3] was “inactive”. For the same compound, the Activity [4] was “inactive”, the Activity [5] was “Active” and the Activity [6] was “inactive”.

`CC[C@H](C)[C@@H](NC(=O)[C@H](CCCNC(=N)N)NC(=O)[C@H](Cc1ccc(O)cc1)NC(=O)[C@H](Cc1ccc(O)cc1)NC(=O)[C@H](CCCNC(=N)N)NC(C)=O)C(=O)N[C@@H](CCCCN)C(N)=O` was tested, and the Activity [7] was “Active”, the Activity [8] was “inactive” and the inhibition [3] was “inactive”. The Activity [9] was “inactive” and the inhibition [10] was 70%.

For `CC(=O)N[C@@H](CCCNC(=N)N)C(=O)N[C@@H](Cc1ccc(O)cc1)C(=O)N[C@@H](Cc1ccc(F)cc1)C(=O)N[C@@H](CCCNC(=N)N)C(=O)N[C@@H](Cc1c[nH]c2ccccc12)C(=O)N[C@@H](CCCNC(=N)N)C(N)=O` (Ac-RY[Phe(4-F)]RWR-NH2), the Activity [11] was 70%.

`Cc1cc(O)cc(C)c1C[C@H](N)C(=O)N[C@H](CCCNC(=N)N)C(=O)N[C@H]1Cc2ccccc2CN(CCC(=O)N[C@@H](CCCNC(=N)N)C(=O)N[C@@H](Cc2ccc(O)cc2)C(=O)N[C@@H](Cc2ccc(O)cc2)C(=O)N[C@@H](CCCNC(=N)N)C(=O)N[C@@H](Cc2c[nH]c3ccccc23)C(=O)N[C@@H](CCCNC(=N)N)C(N)=O)C1=O` (H-[Dmt][dR][X1]RYYRWR-NH2) was tested, and the Activity [1] was “Non-toxic”, the Activity [12] was “Active” and the ED50 [13] was 0.002 nmol. The Activity [14] was “inactive”, the Ki [15] was 47 nM and the Activity [16] was “inactive”. For the same compound, the ED50 [17] was 0.0009 nmol.

For `Cc1cc(O)cc(C)c1C[C@H](NC(=O)[C@H](Cc1ccc(O)cc1)NC(=O)[C@H](CCCNC(=N)N)NC(=O)CCN1Cc2ccccc2C[C@H](NC(=O)[C@@H](CCCNC(=N)N)NC(=O)[C@@H](N)Cc2c(C)cc(O)cc2C)C1=O)C(=O)N[C@@H](CCCNC(=N)N)C(=O)N[C@@H](Cc1c[nH]c2ccccc12)C(=O)N[C@@H](CCCNC(=N)N)C(N)=O` (H-[Dmt][dR][X1]RY[Dmt]RWR-NH2), the Activity [1] was “Non-toxic”, the Activity [12] was “Active” and the ED50 [13] was 0.005 nmol. For the same compound, the Activity [14] was “inactive”, the Activity [16] was “inactive” and the ED50 [17] was 0.0009 nmol.

In the case of `Cc1cc(O)cc(C)c1C[C@H](N)C(=O)N[C@H](CCCNC(=N)N)C(=O)N[C@H]1Cc2ccccc2CN(CCC(=O)N[C@@H](CCCNC(=N)N)C(=O)N[C@@H](Cc2ccc(O)cc2)C(=O)N[C@@H](Cc2ccc(F)cc2)C(=O)N[C@@H](CCCNC(=N)N)C(=O)N[C@@H](Cc2c[nH]c3ccccc23)C(=O)N[C@@H](CCCNC(=N)N)C(N)=O)C1=O` (H-[Dmt][dR][X1]RY[Phe(4-F)]RWR-NH2), the Activity [12] is reported as “Active”, the Activity [14] is reported as “inactive” and the Activity [18] is reported as “Toxic”. The Activity [16] was “inactive”.

Compound `CN1CC[C@]23c4c5ccc(O)c4O[C@H]2[C@@H](O)C=C[C@H]3[C@H]1C5` [MORPHINE] has an MPE [19] of 36.5%, an MPE [20] of 50% and an ED50 [13] of 7.46 nmol. For the same compound, the Activity [21] was “inactive”, the Activity [22] was “Active” and the MPE [23] was 50%. The MPE [24] was 30.15%, the Activity [25] was “Dose-dependent effect” and the MPE [26] was 63.8%. The MPE [27] was 100% and the ED50 [17] was 7 nmol.
